Source: ChEMBL document CHEMBL1123064, “[1,4]Benzoxazine-2,3-diones as antiallergic agents” (J Med Chem, 1985)

Tests used:
Rattus norvegicus [1] = test: Inhibition of antigen-induced […] at a dose of 25 mg/kg in passive cutaneous anaphylaxis in the male Sprague-Dawley rats; type: functional
In short: (§1)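 IgE antiserum was raised in male Sprague-Dawley rats with im ovalbumin/aluminum hydroxide plus ip B. pertussis. Naive rats were sensitized intradermally at dorsal sites (antiserum 1:20). After 48 h, groups of four received oral compound or vehicle (1% methylcellulose). 10 min later, iv challenge with 4 mg ovalbumin in 1% Evans blue; blued wheal areas measured at 30 min; Student's t test.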

Rattus norvegicus [2] = organism: Rattus norvegicus; test: Concentration required to inhibit antigen-induced release of histamine (AIR) by 50% from passively sensitized rat mast cells; type: functional, cell-based; settings: read-out: I50
In short: (§2)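 Washed rat mast cells, passively sensitized in vitro with rat anti-ovalbumin serum, washed again, then challenged with ovalbumin; histamine release measured. Compounds dissolved in Me2SO (final 0.17%). I50 read from concentration-dependent inhibition; number of experiments in parentheses. DSCG positive control in every experiment.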

Rattus norvegicus [3] = test: Effective dose against passive cutaneous anaphylaxis in rat when administered perorally.; type: functional; settings: po; in short: as §1
Rattus norvegicus [4] = test: Effective dose against passive cutaneous anaphylaxis when administered perorally.; type: functional; settings: po; in short: as §1
Rattus norvegicus [5] = test: Percent Inhibition of antigen-induced release of histamine at a dose of 50 mg/kg in passive cutaneous anaphylaxis in the male Sprague-Dawley rats; type: functional; in short: as §1
Rattus norvegicus [6] = organism: Rattus norvegicus; test: Concentration required to inhibit antigen-induced release of histamine (AIR) by 50% from passively sensitized rat mast cells at p<0.01; type: functional, cell-based; settings: Mast cell, read-out: I50; in short: as §2
Rattus norvegicus [7] = test: Inhibition of antigen-induced release of histamine at a dose of 50 mg/kg in passive cutaneous anaphylaxis in the male Sprague-Dawley rats; type: functional; in short: as §1
Rattus norvegicus [8] = test: Effective dose against passive anaphylaxis in rat when administered intraperitoneally.; type: functional; settings: ip
Rattus norvegicus [9] = test: Effective dose against passive cutaneous anaphylaxis in rat when administered intraperitoneally.; type: functional; settings: ip

| SMILES | inhibition in vivo at 25 mg/kg (Rattus norvegicus [1]) | IC50 (Rattus norvegicus [2]) | inhibition in vivo at 50 mg/kg (Rattus norvegicus [5]) | further results |
| --- | --- | --- | --- | --- |
| O=c1[nH]c2cc(Cl)ccc2oc1=O | 14% |  |  |  |
| COc1ccc2oc(=O)c(=O)[nH]c2c1 | 21% | 15 µM |  |  |
| O=c1[nH]c2cc3[nH]c(=O)c(=O)oc3cc2oc1=O | 13% | 3 µM |  | ED50 (Rattus norvegicus [3]): > 125 mg/kg |
| O=c1[nH]c2cc(C(F)(F)F)ccc2oc1=O | 20% | 100 µM |  |  |
| O=c1[nH]c2cc3oc(=O)c(=O)[nH]c3cc2oc1=O | 0% | 1.2 µM |  | ED50 (Rattus norvegicus [3]): > 125 mg/kg |
| C=CCc1cc(OC)c2oc(=O)c(=O)[nH]c2c1 | 77% | 10 µM |  | ED50 (Rattus norvegicus [4]): 7 mg/kg |
| O=c1[nH]c2cc3ccccc3cc2oc1=O | 11% |  | 45% | IC50 (Rattus norvegicus [6]): 45 µM |
| O=c1[nH]c2cc3c(cc2oc1=O)CCCC3 | 15% | 10 µM |  | ED50 (Rattus norvegicus [3]): 96 mg/kg |
| COc1ccc2[nH]c(=O)c(=O)oc2c1 | 33% | 28 µM |  |  |
| COC(=O)c1cc(OC)c2oc(=O)c(=O)[nH]c2c1 | 35% | 3.4 µM |  |  |
| COc1cc2[nH]c(=O)c(=O)oc2cc1OC | 45% | 30 µM | 100% | ED50 (Rattus norvegicus [3]): 20 mg/kg |
| CCOC(=O)C(=O)Nc1ccc2oc(=O)c(=O)[nH]c2c1 |  | 60 µM |  |  |
| Cc1ccc2[nH]c(=O)c(=O)oc2c1 |  | 32 µM | 97% |  |
| COc1cccc2[nH]c(=O)c(=O)oc12 | 88% | 7 µM | 89% | ED50 (Rattus norvegicus [3]): 14 mg/kg |
| CCOC(=O)c1ccc2oc(=O)c(=O)[nH]c2c1 | 0% | 10 µM |  |  |
| O=c1[nH]c2ccccc2oc1=O |  | 42 µM | 70% |  |
| O=c1[nH]c2c(ccc3ccccc32)oc1=O |  | < 100 µM | 18% |  |
| N#Cc1ccc2[nH]c(=O)c(=O)oc2c1 |  | 15 µM |  | inhibition in vivo at 50 mg/kg (Rattus norvegicus [7]): 14%; ED50 (Rattus norvegicus [8]): 23 mg/kg |
| O=c1[nH]c2cc([N+](=O)[O-])ccc2oc1=O |  | 0.8 µM | 91% | inhibition in vivo at 50 mg/kg (Rattus norvegicus [7]): 24% |
| O=C(O)c1ccc2[nH]c(=O)c(=O)oc2c1 | 7% | 16 µM | 83% |  |
| O=c1[nH]c2ccc(O)cc2oc1=O |  | 170 µM |  |  |
| O=C([O-])c1cc(=O)c2c(OCC(O)COc3cccc4oc(C(=O)[O-])cc(=O)c34)cccc2o1.[Na+].[Na+] [CROMOLYN SODIUM] |  | 4.5 µM |  | ED50 (Rattus norvegicus [9]): 6 mg/kg |
